Data: ChEMBL document CHEMBL1149254, “The discovery of orally active triaminotriazine aniline amides as inhibitors of p38 MAP kinase” (J Med Chem, 2004)

How the values were obtained:
[1] = biological target: Mitogen-activated protein kinase 14 (Homo sapiens, UniProt Q16539); test: Inhibition of human p38-alpha expressed in Escherichia coli
THP-1 = test: Inhibition of LPS-induced TNFalpha production in human THP1 cells by ELISA; assay type: functional, cell-based
In short: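 THP-1 cells grown in RPMI 1640 with 10% FBS, 40000 cells/well. Compound or vehicle was added (1% DMSO final), then LPS at 1 μg/mL final. Cells were incubated overnight at 37 °C, 5% CO2. TNF in the supernatant was measured by sandwich ELISA: anti-human TNF capture, biotinylated polyclonal detection, streptavidin-peroxidase read-out.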

Sequence of Mitogen-activated protein kinase 14 (Q16539 whole entry): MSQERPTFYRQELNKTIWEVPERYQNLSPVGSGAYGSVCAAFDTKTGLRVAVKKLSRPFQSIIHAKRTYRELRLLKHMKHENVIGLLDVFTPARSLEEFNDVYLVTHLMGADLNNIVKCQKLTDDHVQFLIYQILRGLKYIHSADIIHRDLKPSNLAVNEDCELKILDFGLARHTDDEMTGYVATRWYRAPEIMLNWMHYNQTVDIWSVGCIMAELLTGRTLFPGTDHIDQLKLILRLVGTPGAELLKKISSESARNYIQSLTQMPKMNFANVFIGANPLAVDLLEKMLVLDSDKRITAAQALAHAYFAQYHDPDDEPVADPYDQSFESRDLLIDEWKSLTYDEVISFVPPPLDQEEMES

SMILES	IC50 [1] [nM]	IC50 (THP-1) [nM]
Cc1ccc(C(=O)NC(C)C)cc1Nc1nc(N[C@H]2CCNC2)nc(N(C)CC(C)(C)C)n1	51	150
Cc1ccc(C(N)=O)cc1Nc1nc(N[C@H]2CCNC2)nc(N(C)CC2CCCCC2)n1	250	1300
Cc1ccc(C(N)=O)cc1Nc1nc(NC[C@@H]2CC[C@H]3C[C@@H]2C3(C)C)nc(N2CCCN(C)CC2)n1	1420	–
Cc1ccc(C(=O)NCc2ccccc2)cc1Nc1nc(N[C@H]2CCNC2)nc(N(C)CC(C)(C)C)n1	64	85
CCNC(=O)c1ccc(C)c(Nc2nc(N[C@H]3CCNC3)nc(N(C)CC(C)(C)C)n2)c1	31	140
COCCNC(=O)c1ccc(C)c(Nc2nc(N[C@H]3CCNC3)nc(N(C)CC(C)(C)C)n2)c1	264	680
COC(=O)c1ccc(C)c(Nc2nc(N[C@H]3CCNC3)nc(N(C)CC(C)(C)C)n2)c1	346	> 250
Cc1ccc(C(N)=O)cc1Nc1nc(N)nc(NC[C@@H]2CC[C@H]3C[C@@H]2C3(C)C)n1	5900	–
Cc1ccc(C(N)=O)cc1Nc1nc(NC[C@@H]2CC[C@H]3C[C@@H]2C3(C)C)nc(N2CCCNCC2)n1	1360	1700
Cc1ccc(C(=O)O)cc1Nc1nc(N(C)CC(C)(C)C)nc(N2CCCN(C)CC2)n1	> 1000	–
Cc1ccc(C(N)=O)cc1Nc1nc(NC[C@@H]2CC[C@H]3C[C@@H]2C3(C)C)nc(N[C@H]2CCNC2)n1	53	1100
